Assay outcomes deposited in PubChem by several laboratories.
Sampled rows, rich in hits. Any-hit rate of the full collection: about 2.8%.
sdo1 growth = compounds rescuing growth of sdo1-depleted yeast, bone marrow failure model; S. cerevisiae sdo1-depleted JHY4D growth rescue, OD600 30 h; hits give high values; pdr5 snq2 efflux-pump mutant strain; z-score at 10 µM; AID 817; hit rate 0.21% among 140,000;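 active = z-score above 3 at both the 24 hr and the 30 hr optical density reads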;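 also: z-score against mean and SD of all compound wells on the same plate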
Yeast growth inh = yeast BB579 growth reduction in restrictive medium | S. cerevisiae BB579 growth, OD615, 48 h | inhibition, % at 10 µM | hit rate 0.51% among 140,000 | AID 804;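 active = inhibition above a set limit, 3 SD over the mean compound inhibition, cut at about 44% in these data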
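Detection: OD615 turbidity measurement; Material: Saccharomyces cerevisiae DeaD strain BB579, replicative lifespan model yeast; Timing: 48 h exposure, 30 °C; Doses: single 10 µM dose; Medium: CSMM-D restrictive synthetic medium containing dextrose (glucose); Controls: amphotericin B at 10 µg/mL as positive control.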
HCT116 PTEN-null = PTEN-deleted cell growth suppression | hit rate 1.2% among 140,000 | viability, % at 10 µM | HCT116 PTEN-null viability, CellTiter-Glo, 60 h; hits give low values;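 active = viability at or below a set limit, 4 SD under the median of all tested compounds, cut at about 3.7% in these data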;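 also: PTEN knockout HCT116 line with beta catenin targeted HCT116 as companion control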
HCT116 bCat-KO = beta-catenin-lacking colon tumor cell growth suppression | HCT116 beta-catenin knockout viability, CellTiter-Glo, 60 h; hits give low values | viability, % at 10 µM | hit rate 1.5% among 140,000;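 active = viability at or under a set limit, the compound median less 4 SD, cut at about 6% in these data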;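 also: 0% = Hyamine 1622 control at 20 µM and 100% = untreated cell control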
Yeast life ext = yeast lifespan extension | AID 775 | S. cerevisiae growth with nicotinamide, OD615; deaD strain in restrictive glucose medium | inhibition of the nicotinamide effect, % at 10 µM | hit rate 0.68% among 130,000;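 active = inhibition above a set limit, placed 3 SD over the median of all compounds, cut at about 26% in these data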;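 also: 0% = nicotinamide-treated wells and 100% = cells grown without nicotinamide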
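Buffer or medium: CSMM-D glucose medium, restrictive; test system: modified budding yeast, DeaD strain; compound: single dose 10 µM compound, 0.25% DMSO; schedule: culture preincubation 4 h, compound exposure 48 h, both 30 °C; detection: optical density (absorbance) at 615 nm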
* marks the source's active call; other numbers are inactive results; . = no result given.

SMILES	sdo1 growth	Yeast growth inh	HCT116 PTEN-null	HCT116 bCat-KO	Yeast life ext
Cn1c(NC(=O)c2ccc(S(=O)(=O)N3CCOCC3)cc2)cc(=O)n(C)c1=O	0.53	-12.0	95.7	89.4	5.7
O=c1oc2ccccc2c2c1nc(C(F)(F)F)n2-c1ccccc1	-0.57	-46.3	103.6	105.5	-5.9
COc1ccccc1-c1nnc(Nc2nc3c(OC)cccc3s2)o1	1.46	-51.3	7.5	5.1*	-15.7
CCN1C/C(=C\c2cccc([N+](=O)[O-])c2)C(=O)/C(=C/c2cccc([N+](=O)[O-])c2)C1	-1.45	-40.7	1.4*	1.6*	23.3
COc1ccc(C(=O)NC(=S)NNC(=O)c2cnccn2)cc1	-0.43	81.3*	6.8	7.3	1.6
C=CCn1c(=N)c(C(=O)NCCCOC)cc2c(=O)n3cccc(C)c3nc21	0.21	21.8	77.5	81.0	-11.1
COc1ccc(-c2cc(C(F)(F)F)n3nc(C(=O)NCc4ccco4)c(Cl)c3n2)cc1	-0.43	-12.5	8.4	4.4*	-2.8
O=C(OCn1ncc(Cl)c(Cl)c1=O)c1ccc(C(F)(F)F)cc1	-1.42	-13.4	4.5	3.4*	26.2
CCOc1ccc(CSC(=N)N)cc1	1.16	-30.6	92.0	92.3	3.0
CCCC(=Nc1ccccc1)C1=C(O)C(C(=O)OC)C(C)(C)CC1=O (stereo not drawn)	0.78	-42.0	103.8	103.2	64.8
COC(=O)c1cc(=O)n(Cc2ccc3c(c2)OCO3)c(=Nc2ccc(F)c(Cl)c2)s1	-0.82	6.4	4.4	2.0*	-8.1
O=C(CC(=O)c1cc(Cl)ccc1O)c1ccccc1	-2.34	81.6*	22.4	16.3	-12.4
COc1ccc(C(=O)c2coc3ccc(O)c(CN4CCCC4)c23)cc1	0.53	-11.7	68.5	73.2	6.2
CC(=O)OCCCN1c2ccccc2Nc2nnc(-c3ccccc3)cc21	-1.45	-53.3	71.1	79.1	-22.4
Cc1ccc(C2CC(=O)c3cnn(-c4nc(C)cc(C)n4)c3C2)cc1 (stereo not drawn)	-0.95	-17.7	95.7	83.6	-4.8
COc1ccc2c(c1)-c1nc(/N=C/c3ccccc3O)sc1CC2	0.9	-15.6	99.9	93.4	-5.5
OCCn1c(C(F)(F)F)nc2ccccc21	-0.27	-5.5	0.4*	1.0*	.
Cc1cc(C(=O)N/N=C/c2cccc([N+](=O)[O-])c2O)n[nH]1	1.02	44.1*	71.2	84.7	-2.7
CC(C)c1ccc(/C=C/C(=O)NC2CCCCC2)cc1	0.01	-33.8	94.2	90.3	-1.8
CCN(CC)CCNc1nc2cc(OC)c(OC)cc2c2nc(-c3ccccc3)nn12	-0.05	-32.8	1.2*	1.7*	-9.8
COc1ccc(O)c(C(=O)CC(=O)c2ccc(F)cc2)c1	-1.17	-2.2	56.8	67.8	-22.2
Cc1cccc(Nc2nc(-c3cccs3)cs2)n1	-2.5	-58.1	51.8	51.2	.
CCOc1ccc(-c2cn(-c3cccc(SC)c3)c(=O)[nH]2)cc1	-0.15	-21.6	77.8	85.2	-1.9
O=C1c2ccccc2C(=O)C12OC2c1ccc(Cl)cc1Cl (stereo not drawn)	-1.87	9.1	1.7*	2.6*	14.3
O=C(N=Nc1c(O)n(Cc2ccccc2)c2ccccc12)c1ccc(O)cc1	-1.3	-41.6	46.3	58.6	-2.1
SMILES	sdo1 growth	Yeast growth inh	HCT116 PTEN-null	HCT116 bCat-KO	Yeast life ext
N#C/C(=N/O)c1nc(-c2ccc(F)cc2)cs1	-0.99	54.0*	100.5	93.5	-3.2
COc1ccc(NC(=O)c2ccc(C(=O)c3cc(OC)ccc3OC)cc2)cc1	-0.03	-33.7	88.8	86.6	15.7
Nc1[nH]n2c(=O)cc(-c3ccccc3)nc2c1N=Nc1ccccc1	1.55	-40.7	7.6	3.7*	-8.1
CC(C)COC(=O)Cn1cnc2ccc(Br)cc2c1=O	-1.7	-14.5	84.5	96.3	27.2*
CCn1cc(C(=O)O)c(=O)c2ccc(C)nc21	-1.76	-17.7	102.8	103.9	64.1*
COc1ccccc1-n1c(=O)oc2ccc(Cl)cc2c1=O	-1.94	53.2*	1.9*	1.2*	-15.0
Cc1oc(/C=N/NC(=O)CN(c2ccccc2Br)S(C)(=O)=O)cc1Br	0.67	-47.8	83.9	96.1	-14.1
O=C1CC(=O)N(CCc2ccc(F)cc2)C(=O)N1	0.49	-23.3	98.2	97.2	40.2
N=c1c2c(-c3ccccc3)c(-c3ccccc3)n(Cc3ccco3)c2ncn1CCO	-0.79	-9.6	1.7*	1.4*	.
CC(/C=C/c1ccco1)=N/NC(=O)OC(C)(C)C	-0.22	-2.1	76.1	71.3	-2.8
Cc1occc1C(=O)N/N=C/C1=C(N2CCOCC2)C(=C\c2ccc(Cl)cc2Cl)/CC1	0.76	-4.3	69.8	72.2	1.0
CCCCCCc1cc2cc(C(=O)NCc3ccccc3)c(=N)oc2cc1O	1.23	-40.3	94.1	99.0	.
O=C(N/N=C/c1ccc(-c2cccc(C(F)(F)F)c2)o1)c1ccccc1O	-1.42	-31.4	3.1*	10.1	1.8
CCOC(=O)c1c(COc2ccccc2)oc2ccc(O)cc12	-2.23	-40.0	114.0	112.3	-16.6
CSc1nc2ccccc2cc1/C=C(\C#N)c1ccc(Cl)c(Cl)c1	-0.28	-53.1	2.4*	1.9*	-6.8
CCOC(=O)c1ccccc1N1C(=O)CSC1=S	-1.02	-24.6	88.8	95.2	36.9*
CCOC(=O)c1cnc(SC)nc1Oc1cccc(NC(=O)c2cccc(Cl)c2Cl)c1	-0.71	-75.3	83.4	101.7	0.1
CC1(C)CC(=O)C(C(C2=C(O)CC(C)(C)CC2=O)c2ccc([N+](=O)[O-])cc2)C(=O)C1 (stereo not drawn)	0.49	-31.4	87.5	85.2	38.1*
N=c1c2c(-c3ccccc3)c(-c3ccccc3)n(Cc3ccco3)c2ncn1CCN1CCOCC1	-1.37	-31.7	1.6*	1.2*	30.1
COc1ccc(-c2nnc(SCC(=O)Nc3ccc(C)cc3)n2C)cc1	-0.14	-36.5	101.3	101.8	-6.9
Cc1ccccc1OCCCC(=O)NCc1ccco1	0.5	-9.7	95.2	88.9	-24.9
CCCCSc1nc(O)c(C2OC(=O)c3c2ccc(OC)c3OC)c(=O)n1C (stereo not drawn)	-1.5	-37.5	105.0	95.3	60.9*
C=CCOc1ccc(/C=N/NC(=O)C(C)Sc2ccccn2)cc1OC (stereo not drawn)	0.12	-29.3	97.5	99.6	-1.6
Cc1ccc(S(=O)(=O)N[C@@H](Cc2ccccc2)C(=O)CCl)cc1	-2.06	-34.9	94.8	100.8	49.4*
Cn1c(C(=O)NC2CCCCC2)cc2c(=O)n(C)c3ccccc3c21	-0.3	-3.5	18.7	3.4*	-10.6
CC(C)C(NC(=O)c1ccccc1)c1nnc(SCC(=O)Nc2nccs2)n1C (stereo not drawn)	0.38	2.9	114.3	111.0	-22.0
CCCCCOc1ccc(Br)cc1CSC(=N)N	-0.72	-30.9	0.8*	1.3*	-2.2
CC(C)Nc1nc(-c2ccccc2)nc(-n2ccnc2)n1	-2.03	-23.4	74.9	94.7	-9.2
O=C(/C(=C/c1ccc(Cl)cc1)c1nc2ccccc2[nH]1)c1ccccc1	-2.06	-9.6	0.8*	1.2*	9.7
